Measurements: ChEMBL document CHEMBL2086281, “Design, synthesis and 3D-QSAR analysis of novel 2-hydrazinyl-4-morpholinothieno[3,2-d]pyrimidine derivatives as potential antitumor agents” (Eur J Med Chem, 2012)

Key:
[1] = Cytotoxicity against human U87MG cells assessed as growth inhibition after 72 hrs by MTT assay; type: functional, cell-based, U-87MG ATCC; conditions: U-87 MG
Summary of the method: (§1)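 Cells grown in MEM with 10% FBS. About 4×10^3 cells/well were pre-incubated for 24 h at 37 °C in 5% CO₂, then exposed to compound at the indicated final concentrations for 72 h. MTT was added to 5 µg/mL final for 4 h at 37 °C. Formazan was dissolved in DMSO and read at 492 nm, with 630 nm as reference. IC50 is the mean of three determinations.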

[2] = test system: HT-29; test: Cytotoxicity against human HT-29 cells assessed as growth inhibition after 72 hrs by MTT assay; type: functional, cell-based; conditions: HT-29, 72 h; summary of the method: as §1
[3] = test system: NCI-H460; test: Cytotoxicity against human H460 cells assessed as growth inhibition after 72 hrs by MTT assay; type: functional, cell-based; conditions: NCI-H460, 72 h
Summary of the method: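 Cells grown in MEM with 10% FBS. About 4×10^3 cells/well were pre-incubated for 24 h at 37 °C in 5% CO₂, then exposed to compound at the indicated final concentrations for 72 h. MTT was added to 5 µg/mL final for 4 h at 37 °C. IC50 is the mean of three determinations.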

[4] = test system: MDA-MB-231; test: Cytotoxicity against human MDA-MB-231 cells assessed as growth inhibition after 72 hrs by MTT assay; type: functional, cell-based; conditions: MDA-MB-231, 72 h; summary of the method: as §1
[5] = test system: NCI-H1975; test: Cytotoxicity against human NCI-H1975 cells assessed as growth inhibition after 72 hrs by MTT assay; type: functional, cell-based; conditions: NCI-H1975, 72 h; summary of the method: as §1

Work on `N#Cc1cccc(Cn2cc(/C=N/Nc3nc(N4CCOCC4)c4sccc4n3)c3ccccc32)c1` yielded an IC50 [1] of 9.68 µM, an IC50 [2] of 4.86 µM and an IC50 ([3]; read-out: IC50) of 0.34 µM. For the same compound, the IC50 ([3]; read-out: pIC50 (converted)) was 0.347 µM and the IC50 [4] was 2 µM.

Work on `COc1cc(/C=N/Nc2nc(N3CCOCC3)nc(N3CCOCC3)n2)cc(OC)c1O` yielded an IC50 [2] of 20.2 µM, an IC50 ([3]; read-out: IC50) of 9.2 µM and an IC50 [4] of over 100 µM.

Work on `N#Cc1ccc(Cn2cc(/C=N/Nc3nc(N4CCOCC4)c4sccc4n3)c3ccccc32)cc1` yielded an IC50 [2] of 25.5 µM, an IC50 ([3]; read-out: IC50) of 1.62 µM and an IC50 ([3]; read-out: pIC50 (converted)) of 1.62 µM. For the same compound, the IC50 [4] was over 100 µM.

`Clc1ccc(Cn2c(/C=N/Nc3nc(N4CCOCC4)c4sccc4n3)nc3ccccc32)cc1` gave an IC50 [1] of 13.4 µM, an IC50 [2] of 0.77 µM and an IC50 ([3]; read-out: IC50) of 2.6 µM. The IC50 ([3]; read-out: pIC50 (converted)) was 2.63 µM and the IC50 [4] was 13.9 µM.

Compound `FC(F)(F)c1cccc(Cn2cc(/C=N/Nc3nc(N4CCOCC4)c4sccc4n3)c3ccccc32)c1` has an IC50 [5] of 2.79 µM, an IC50 [1] of 4.84 µM and an IC50 [2] of 1.68 µM. For the same compound, the IC50 ([3]; read-out: IC50) was 0.52 µM, the IC50 ([3]; read-out: pIC50 (converted)) was 0.525 µM and the IC50 [4] was 83.8 µM.

Compound `Clc1cccc(Cl)c1Cn1cc(/C=N/Nc2nc(N3CCOCC3)c3sccc3n2)c2ccccc21` has an IC50 [2] of 35.4 µM, an IC50 ([3]; read-out: IC50) of 10.4 µM and an IC50 ([3]; read-out: pIC50 (converted)) of 10.5 µM. For the same compound, the IC50 [4] was 20.5 µM.

In the case of `CC(C)(O)c1cc2nc(N/N=C/c3cn(Cc4cccc(C#N)c4)c4ccccc34)nc(N3CCOCC3)c2s1`, the IC50 [1] is reported as 6.64 µM, the IC50 [2] is reported as 1.39 µM and the IC50 ([3]; read-out: IC50) is reported as 0.36 µM. For the same compound, the IC50 ([3]; read-out: pIC50 (converted)) was 0.363 µM and the IC50 [4] was 5.61 µM.

With `Fc1ccccc1Cn1cc(/C=N/Nc2nc(N3CCOCC3)c3sccc3n2)c2ccccc21` the IC50 [5] was over 100 µM, the IC50 [1] was 22.6 µM and the IC50 [2] was 3.28 µM. It also gave an IC50 ([3]; read-out: IC50) of 0.86 µM, an IC50 ([3]; read-out: pIC50 (converted)) of 0.871 µM and an IC50 [4] of 9.24 µM.

For `CC(C)(O)c1cc2nc(N/N=C/c3cn(Cc4ccccc4F)c4ccccc34)nc(N3CCOCC3)c2s1`, the IC50 [5] was 15.6 µM, the IC50 [1] was 3.92 µM and the IC50 [2] was 1.05 µM. For the same compound, the IC50 ([3]; read-out: IC50) was 1.1 µM, the IC50 ([3]; read-out: pIC50 (converted)) was 1.1 µM and the IC50 [4] was 1.66 µM.

Compound `C(=N\Nc1nc(N2CCOCC2)c2sccc2n1)/c1nc2ccccc2n1Cc1ccccc1` has an IC50 [2] of 1.08 µM, an IC50 ([3]; read-out: IC50) of 25.6 µM and an IC50 ([3]; read-out: pIC50 (converted)) of 25.7 µM. For the same compound, the IC50 [4] was 21.3 µM.

Work on `Clc1ccc(Cn2cc(/C=N/Nc3nc(N4CCOCC4)c4sccc4n3)c3ccccc32)cc1` yielded an IC50 [1] of 15.6 µM, an IC50 [2] of 5.76 µM and an IC50 ([3]; read-out: IC50) of 0.36 µM. The IC50 ([3]; read-out: pIC50 (converted)) was 0.355 µM and the IC50 [4] was 2.7 µM.

In the case of `CC(C)(O)c1cc2nc(N/N=C/c3cn(Cc4cccc(Cl)c4Cl)c4ccccc34)nc(N3CCOCC3)c2s1`, the IC50 [2] is reported as 3.7 µM, the IC50 ([3]; read-out: IC50) is reported as 7.22 µM and the IC50 ([3]; read-out: pIC50 (converted)) is reported as 7.24 µM. It also gave an IC50 [4] of over 100 µM.

Work on `CC(C)(O)c1cc2nc(N/N=C/c3cn(Cc4ccc(Cl)cc4Cl)c4ccccc34)nc(N3CCOCC3)c2s1` yielded an IC50 [2] of 5.38 µM, an IC50 ([3]; read-out: IC50) of 8.9 µM and an IC50 ([3]; read-out: pIC50 (converted)) of 8.91 µM. The IC50 [4] was over 100 µM.

In the case of `CC(C)(O)c1cc2nc(N/N=C/c3cn(Cc4c(Cl)cccc4Cl)c4ccccc34)nc(N3CCOCC3)c2s1`, the IC50 [2] is reported as 3.36 µM, the IC50 ([3]; read-out: IC50) is reported as 4.03 µM and the IC50 ([3]; read-out: pIC50 (converted)) is reported as 4.07 µM. It also gave an IC50 [4] of 62.1 µM.

Compound `CC(C)(O)c1cc2nc(N/N=C/c3cn(Cc4ccc(Cl)cc4)c4ccccc34)nc(N3CCOCC3)c2s1` has an IC50 [5] of 33.8 µM, an IC50 [1] of 7.43 µM and an IC50 [2] of 0.87 µM. For the same compound, the IC50 ([3]; read-out: IC50) was 0.55 µM, the IC50 ([3]; read-out: pIC50 (converted)) was 0.55 µM and the IC50 [4] was 5.14 µM.

For `Fc1ccc(Cn2cc(/C=N/Nc3nc(N4CCOCC4)c4sccc4n3)c3ccccc32)cc1`, the IC50 [5] was over 100 µM, the IC50 [1] was 8.83 µM and the IC50 [2] was 1.79 µM. For the same compound, the IC50 ([3]; read-out: IC50) was 0.41 µM, the IC50 ([3]; read-out: pIC50 (converted)) was 0.407 µM and the IC50 [4] was 12.3 µM.

With `Cc1ccc(Cn2cc(/C=N/Nc3nc(N4CCOCC4)c4sccc4n3)c3ccccc32)cc1` the IC50 [5] was 33.1 µM, the IC50 [1] was 4.97 µM and the IC50 [2] was 3.31 µM. The IC50 ([3]; read-out: IC50) was 0.83 µM, the IC50 ([3]; read-out: pIC50 (converted)) was 0.832 µM and the IC50 [4] was 9.73 µM.

With `Clc1ccc(Cn2cc(/C=N/Nc3nc(N4CCOCC4)c4sccc4n3)c3ccccc32)c(Cl)c1` the IC50 [2] was 46.5 µM, the IC50 ([3]; read-out: IC50) was 5.77 µM and the IC50 ([3]; read-out: pIC50 (converted)) was 5.75 µM. It also gave an IC50 [4] of over 100 µM.
